Measured values taken from ChEMBL document CHEMBL4602651, “Development of selective mono or dual PROTAC degrader probe of CDK isoforms” (Eur J Med Chem, 2020).
The source made the active and inactive calls. The rule behind the calls is not given here.

How the values were obtained:
[1] = molecular target: T1, Protein cereblon/Cyclin-dependent kinase 2/Cyclin-dependent kinase 9 (Homo sapiens, UniProt P24941+P50750+Q96SW2); experiment: Protac activity at CRBN/CDK2/CDK9 in AR-negative human PC3 cells assessed as induction of CDK2 protein degradation at 1 uM after 12 hrs by Western blot analysis; assay type: cell-based; details: PC-3
Summary of the method: (§1)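 PC-3 cells (5 × 10^5 per well) treated 12 h at single concentrations (50 nM, 500 nM, 1, 5 or 30 µM). RIPA lysates (50 µg) run on 10% SDS-PAGE and immunoblotted for CDK2, CDK5, CDK9 with β-tubulin loading control, then detected by chemiluminescence. Band intensities quantified densitometrically.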

[2] = molecular target: Protein cereblon/Cyclin-dependent kinase 2 (Homo sapiens) (UniProt P24941+Q96SW2); experiment: Protac activity at CRBN/CDK2 in AR-negative human PC3 cells assessed as induction of CDK2 protein degradation at 50 nM after 12 hrs by Western blot analysis; assay type: cell-based; details: PC-3; summary of the method: as §1
[3] = molecular target: Protein cereblon/Cyclin-dependent kinase 9 (Homo sapiens) (UniProt P50750+Q96SW2); experiment: Protac activity at CRBN/CDK9 in AR-negative human PC3 cells assessed as induction of CDK9 protein degradation at 50 nM after 12 hrs by Western blot analysis; assay type: cell-based; details: PC-3
Protein cereblon/Cyclin-dependent kinase 9 (Homo sapiens), sequence (P50750 whole entry, looked up): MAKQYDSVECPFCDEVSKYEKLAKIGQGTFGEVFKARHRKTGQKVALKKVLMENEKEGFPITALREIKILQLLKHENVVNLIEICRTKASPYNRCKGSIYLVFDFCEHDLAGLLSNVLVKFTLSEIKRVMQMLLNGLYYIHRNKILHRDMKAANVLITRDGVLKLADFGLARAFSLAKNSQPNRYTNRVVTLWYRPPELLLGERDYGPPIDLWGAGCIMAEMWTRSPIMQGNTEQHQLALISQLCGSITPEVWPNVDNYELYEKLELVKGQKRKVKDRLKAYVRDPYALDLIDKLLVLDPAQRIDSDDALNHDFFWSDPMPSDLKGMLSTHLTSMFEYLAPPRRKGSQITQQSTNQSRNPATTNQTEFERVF
Protein cereblon/Cyclin-dependent kinase 9 (Homo sapiens), sequence (Q96SW2 whole entry, looked up): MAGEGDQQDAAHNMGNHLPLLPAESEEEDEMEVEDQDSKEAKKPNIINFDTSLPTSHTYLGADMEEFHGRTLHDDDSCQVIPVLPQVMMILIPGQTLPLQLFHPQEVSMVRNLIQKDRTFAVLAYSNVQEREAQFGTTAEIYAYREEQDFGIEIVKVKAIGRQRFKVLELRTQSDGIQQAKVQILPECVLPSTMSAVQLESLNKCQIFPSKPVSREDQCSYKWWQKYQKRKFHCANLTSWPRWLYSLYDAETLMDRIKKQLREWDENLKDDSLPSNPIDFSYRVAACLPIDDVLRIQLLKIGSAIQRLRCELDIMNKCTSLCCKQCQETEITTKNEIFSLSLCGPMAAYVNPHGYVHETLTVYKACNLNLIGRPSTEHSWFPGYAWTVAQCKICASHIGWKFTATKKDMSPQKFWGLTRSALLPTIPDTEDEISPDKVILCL
Summary of the method: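 PC-3 cells (DMEM/F12 1:1, 10% FBS, 1% pen/strep, 37 °C, 5% CO2) plated at 5 × 10^5 per well, exposed to compound for 12 h. RIPA lysates with protease inhibitors; 50 µg total protein run on 10% SDS-PAGE, transferred to PVDF, blocked in 5% milk/TBS-T. Probed with anti-CDK9 (1/1000), β-tubulin loading control, HRP secondary, chemiluminescence; bands scored as degradation detected or not.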

[4] = molecular target: T1, Protein cereblon/Cyclin-dependent kinase 2/Cyclin-dependent kinase 9; experiment: Protac activity at CRBN/CDK2/CDK9 in AR-negative human PC3 cells assessed as induction of CDK2 protein degradation after 24 hrs by Western blot analysis; assay type: cell-based
Summary of the method: (§2)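 PC-3 cells exposed to a degrader concentration series, then immunoblotted for CDK2 and CDK9 versus β-tubulin. The figure legend gives 24 h exposure. DC50 taken as mean of 2 determinations from densitometry.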

[5] = molecular target: T1, Protein cereblon/Cyclin-dependent kinase 2/Cyclin-dependent kinase 9; experiment: Protac activity at CRBN/CDK2/CDK9 in AR-negative human PC3 cells assessed as induction of CDK9 protein degradation after 24 hrs by Western blot analysis; assay type: cell-based; summary of the method: as §2
[6] = molecular target: T1, Protein cereblon/Cyclin-dependent kinase 2/Cyclin-dependent kinase 9; experiment: Protac activity at CRBN/CDK2/CDK9 in AR-negative human PC3 cells assessed as CDK2 degradation at 250 nM preincubated with FN-1501 for 2 hrs and measured after 8 hrs by Western blot analysis; assay type: cell-based; details: PC-3
Summary of the method: (§3)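 PC-3 cells pretreated 2 h with 5 µM DMSO, FN-1501, pomalidomide or MG-132, then exposed to degrader at 250 nM for 8 h. Lysates probed for CDK2 and CDK9, β-tubulin as loading control. 50 µg protein per lane, 10% SDS-PAGE, chemiluminescent detection.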

[7] = molecular target: CDK2/Cyclin A2 (Homo sapiens, UniProt P24941); experiment: Inhibition of tracer K10 binding to NanoLuc-CDK2/Cyclin A (unknown origin) expressed in human HEK293 cells after 1 hr in presence of ATP by NanoBRET assay; assay type: cell-based
Summary of the method: (§4)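 Cell-based target engagement run by a contract lab. HEK293 cells pretreated with NanoBRET Tracer K-10, then exposed to compound for 1 h with 10 µM ATP, and BRET signal read. 10-point, 3-fold dilutions from 1 µM. Staurosporine reference used 4-fold dilutions from 20 µM. IC50 from sigmoidal dose-response fit.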

[8] = molecular target: CDK9/cyclin T1 (Homo sapiens, UniProt P50750); experiment: Inhibition of tracer K10 binding to NanoLuc-CDK9/Cyclin T1 (unknown origin) expressed in human HEK293 cells after 1 hr in presence of ATP by NanoBRET assay; assay type: cell-based; summary of the method: as §4
CDK9/cyclin T1, sequence (O60563 whole entry): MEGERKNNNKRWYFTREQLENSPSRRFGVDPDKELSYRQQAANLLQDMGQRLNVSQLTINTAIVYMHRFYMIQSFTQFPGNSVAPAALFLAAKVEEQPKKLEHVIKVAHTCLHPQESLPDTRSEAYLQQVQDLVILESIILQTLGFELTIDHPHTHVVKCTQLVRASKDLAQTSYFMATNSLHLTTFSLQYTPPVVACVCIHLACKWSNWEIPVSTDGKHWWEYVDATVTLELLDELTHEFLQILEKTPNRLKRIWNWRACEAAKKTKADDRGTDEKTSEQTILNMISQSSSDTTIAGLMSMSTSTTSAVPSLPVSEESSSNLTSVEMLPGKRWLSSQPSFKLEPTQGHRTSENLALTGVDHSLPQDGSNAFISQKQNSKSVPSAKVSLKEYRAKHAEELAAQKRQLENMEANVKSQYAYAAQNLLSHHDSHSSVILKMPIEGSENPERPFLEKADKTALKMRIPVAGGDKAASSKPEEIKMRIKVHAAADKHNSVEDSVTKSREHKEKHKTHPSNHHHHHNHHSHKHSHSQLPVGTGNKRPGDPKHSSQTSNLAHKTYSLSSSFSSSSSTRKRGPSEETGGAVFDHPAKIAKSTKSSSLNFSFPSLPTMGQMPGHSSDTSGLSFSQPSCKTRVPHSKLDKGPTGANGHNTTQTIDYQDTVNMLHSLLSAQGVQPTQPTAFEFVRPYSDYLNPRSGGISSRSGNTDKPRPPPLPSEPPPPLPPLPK
CDK9/cyclin T1, sequence (P50750 whole entry): as the sequence (P50750 whole entry, looked up) above

[9] = molecular target: T1, Protein cereblon/Cyclin-dependent kinase 2/Cyclin-dependent kinase 9; experiment: Protac activity at CRBN/CDK2/CDK9 in human MCF7 cells assessed as CDK2 degradation at 0.25 to 10 uM after 12 hrs by Westernblot analysis; assay type: cell-based
Summary of the method: (§5)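 22Rv1, HCT-116 (RPMI 1640, 10% FBS) and MCF-7 cells treated with degrader at indicated concentrations for 12 h. CDK2 and CDK9 blotted with β-tubulin loading control.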

[10] = molecular target: T1, Protein cereblon/Cyclin-dependent kinase 2/Cyclin-dependent kinase 9; experiment: Protac activity at CRBN/CDK2/CDK9 in human 22Rv1 cells assessed as CDK2 degradation at 0.25 to 10 uM after 12 hrs by Westernblot analysis; assay type: cell-based; details: CWR22R; summary of the method: as §5
[11] = test system: PC-3; experiment: Induction of cell cycle arrest in human PC3 cells assessed as accumulation at S phase at 250 nM after 48 hrs by propidium iodide staining based flow cytometry (reference value: 17.96%); assay type: functional
[12] = test system: PC-3; experiment: Induction of cell cycle arrest in human PC3 cells assessed as accumulation at G2/M phase at 250 nM after 48 hrs by propidium iodide staining based flow cytometry (reference value: 22.24%); assay type: functional
[13] = test system: PC-3; experiment: Induction of cell cycle arrest in human PC3 cells assessed as accumulation at S phase at 1 uM after 48 hrs by propidium iodide staining based flow cytometry (reference value: 17.96%); assay type: functional
[14] = test system: PC-3; experiment: Induction of cell cycle arrest in human PC3 cells assessed as accumulation at G0/G1 phase at 3 uM after 48 hrs by propidium iodide staining based flow cytometry (reference value: 59.80%); assay type: functional
[15] = test system: PC-3; experiment: Induction of cell cycle arrest in human PC3 cells assessed as accumulation at S phase at 3 uM after 48 hrs by propidium iodide staining based flow cytometry (reference value: 17.96%); assay type: functional
[16] = test system: PC-3; experiment: Induction of cell cycle arrest in human PC3 cells assessed as accumulation at G2/M phase at 3 uM after 48 hrs by propidium iodide staining based flow cytometry (reference value: 22.24%); assay type: functional
[17] = test system: PC-3; experiment: Antiproliferative activity against AR-negative human PC3 cells at 2 uM after 24 hrs by CFSE dye based flow cytometry; assay type: functional, cell-based
Summary of the method: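 PC-3 cells treated 24 h at 2 µM alongside DMSO control. Single-cell suspension labelled with CFSE (final 5 µM) for 15 min at room temperature in the dark, then proliferation read by flow cytometry.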

[18] = molecular target: T1, Protein cereblon/Cyclin-dependent kinase 2/Cyclin-dependent kinase 9; experiment: Protac activity at CRBN/CDK2/CDK9 in AR-negative human PC3 cells assessed as CDK9 degradation at 250 nM preincubated with pomalidomide for 2 hrs and measured after 8 hrs by Western blot analysis; assay type: cell-based; details: PC-3; summary of the method: as §3
[19] = molecular target: T1, Protein cereblon/Cyclin-dependent kinase 2/Cyclin-dependent kinase 9; experiment: Protac activity at CRBN/CDK2/CDK9 in AR-negative human PC3 cells assessed as CDK9 degradation at 250 nM preincubated with FN-1501 for 2 hrs and measured after 8 hrs by Western blot analysis; assay type: cell-based; details: PC-3; summary of the method: as §3
[20] = molecular target: T1, Protein cereblon/Cyclin-dependent kinase 2/Cyclin-dependent kinase 9; experiment: Protac activity at CRBN/CDK2/CDK9 in AR-negative human PC3 cells assessed as CDK9 degradation at 250 nM preincubated with proteasome inhibitor MG132 for 2 hrs and measured after 8 hrs by Western blot analysis; assay type: cell-based; details: PC-3; summary of the method: as §3
[21] = molecular target: T1, Protein cereblon/Cyclin-dependent kinase 2/Cyclin-dependent kinase 9; experiment: Protac activity at CRBN/CDK2/CDK9 in human 22Rv1 cells assessed as CDK9 degradation at 0.25 to 10 uM after 12 hrs by Westernblot analysis; assay type: cell-based; details: CWR22R; summary of the method: as §5
[22] = molecular target: T1, Protein cereblon/Cyclin-dependent kinase 2/Cyclin-dependent kinase 9; experiment: Protac activity at CRBN/CDK2/CDK9 in AR-negative human PC3 cells assessed as induction of CDK9 protein degradation at 1 uM after 12 hrs by Western blot analysis; assay type: cell-based; details: PC-3; summary of the method: as §1

- Activity [1]: Active
- Activity [2]: Active
- Activity [3]: Active
- Activity ([4]; PC-3): Dose-dependent effect
- DC50 ([4]; pc-3): 62 nM
- Activity ([5]; PC-3): Dose-dependent effect
- DC50 ([5]; pc-3): 33 nM
- Activity [6]: inactive
- IC50 [7]: 7.42 nM
- IC50 [8]: 14.5 nM
- Activity [9]: Active
- Activity [10]: Active
- Activity [18]: inactive
- Activity [19]: inactive
- Activity [20]: inactive
- Activity [21]: Active
- Activity [22]: Active
SMILES: O=C(CCC(=O)N1CCN(Cc2ccc(NC(=O)c3n[nH]cc3Nc3ncnc4[nH]ccc34)cc2)CC1)NCCNc1cccc2c1C(=O)N(C1CCC(=O)NC1=O)C2=O (centres undefined)
- Activity [11]: 27.72%
- Activity [12]: 22.13%
- Activity [13]: 9.23%
- Activity [14]: 52.76%
- Activity [15]: 11.24%
- Activity [16]: 36%
- Activity [17]: Active
